We go through 49 variants from the RNAGym collection of RNA variant scans (doi:10.1002/anie.201605470).

B1: Osa-1-4 twister ribozyme (parent)
chain: CCGCCUAACACUGCCAAUGCCGGUCCCAAGCCCGGAUAAAAGUGGAGGGGGCGG

Variants of B1 are the subject of this data set. The data set is described as follows: self-cleavage, relative activity (ratio to wild type); higher = more cleavage; co-transcriptional. Summed up:
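Relative activity is the fraction cleaved divided by that of the wild-type ribozyme. The library came from a DNA template for a 54-nucleotide Oryza sativa twister ribozyme, doped at the 48 positions downstream of the cleavage site with 97 % wild-type base and 1 % of each other base. After 2 h of in vitro transcription at 37 °C with co-transcriptional self-cleavage, the RNA was reverse-transcribed with a template-switching oligonucleotide, amplified by PCR and deep-sequenced, and reads with or without upstream sequence gave the cleavage status.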
Consider CCGCCUAACACUGCCAAUGCCGGUCACAAGCCCGGAUGAAAGUGGAGGGGGCGG [A38G C26A], for which the self-cleavage is 0.06.

As to CCGCCUAACACUGCCAAUGCCGGUCUCAAGCCCGGAUGAAAGUGGAGGGGGCGG [A38G C26U], the self-cleavage is 0.85.

For the variant CCGCCUAACACUGCCAAGGCCGGUCCCAAGCCCGGAUCAAAGUGGAGGGGGCGG [A38C U18G], the self-cleavage was 0.81.

As for CCGCCUAACACUGCCAAAGCCGGUCCCAAGCCCGGAUCAAAGUGGAGGGGGCGG [A38C U18A], the self-cleavage worked out at 0.98.

With CCGCCUAACACUGCCAACGCCGGUCCCAAGCCCGGAUCAAAGUGGAGGGGGCGG [A38C U18C], the self-cleavage stood at 0.99.

As for CCGCCUAACACUGCCAAUGCCGGUCCCAAGCCCGGAUGAAGGUGGAGGGGGCGG [A38G A41G], the self-cleavage was 0.75.

As for CCGCCUAACACUGCCAAUGCCGGUCCCAAGCCCGGAUGAAUGUGGAGGGGGCGG [A38G A41U], the self-cleavage amounted to 1.01.

Regarding CCGCCUAACACUGCCAAUGCCGGUCCCAAGCCCGGAUGAACGUGGAGGGGGCGG [A38G A41C], the self-cleavage was 0.98.

Take CCGCCUAACACUGCCAAUUCCGGUCCCAAGCCCGGAUGAAAGUGGAGGGGGCGG [A38G G19U]: the self-cleavage is 0.14.

Regarding CCGCCUAACACUGCCAAUACCGGUCCCAAGCCCGGAUGAAAGUGGAGGGGGCGG [A38G G19A], the self-cleavage is 0.46.

Consider CCGCCUAACACUGCCAAUCCCGGUCCCAAGCCCGGAUGAAAGUGGAGGGGGCGG [A38G G19C], for which the self-cleavage came out at 0.06.

Turning to CCGCCUAACAGUGCCAAUGCCGGUCCCAAGCCCGGAUGAAAGUGGAGGGGGCGG [A38G C11G], the self-cleavage stood at 0.68.

As for CCGCCUAACAUUGCCAAUGCCGGUCCCAAGCCCGGAUGAAAGUGGAGGGGGCGG [A38G C11U], the self-cleavage is 0.94.

For the variant CCGCCUAACAAUGCCAAUGCCGGUCCCAAGCCCGGAUGAAAGUGGAGGGGGCGG [A38G C11A], the self-cleavage was 0.8.

On to CCGCCUAACACUGCCAAUGCCGAUCCCAAGCCCGGAUGAAAGUGGAGGGGGCGG [A38G G23A], for which the self-cleavage amounted to 0.47.

With CCGCCUAACACUGCCAAUGCCGUUCCCAAGCCCGGAUGAAAGUGGAGGGGGCGG [A38G G23U], the self-cleavage was 0.1.

Consider CCGCCUAACACUGCCAAUGCCGCUCCCAAGCCCGGAUGAAAGUGGAGGGGGCGG [A38G G23C], for which the self-cleavage is 0.08.

With CCGCCUAACACUGCCAAUGCCGGUCCCAAGACCGGAUGAAAGUGGAGGGGGCGG [A38G C31A], the self-cleavage was found to be 0.03.

Consider CCGCCUAACACUGCCAAUGCCGGUCCCAAGUCCGGAUGAAAGUGGAGGGGGCGG [A38G C31U], for which the self-cleavage amounted to 0.73.

CCGCCUAACACUGCCAAUGCCGGUCCCAAGGCCGGAUGAAAGUGGAGGGGGCGG [A38G C31G]: the self-cleavage was 0.13.

For CCGCCUAACACUCCCAAUGCCGGUCCCAAGCCCGGAUGAAAGUGGAGGGGGCGG [A38G G13C], the self-cleavage stood at 0.03.

Regarding CCGCCUAACACUUCCAAUGCCGGUCCCAAGCCCGGAUGAAAGUGGAGGGGGCGG [A38G G13U], the self-cleavage was found to be 0.03.

For the variant CCGCCUAACACUACCAAUGCCGGUCCCAAGCCCGGAUGAAAGUGGAGGGGGCGG [A38G G13A], the self-cleavage came out at 0.12.

With CCGCCUAACACUGCCAAUGCCGGUCCCAAGCCCGGAACAAAGUGGAGGGGGCGG [A38C U37A], the self-cleavage was 1.05.

Take CCGCCUAACACUGCCAAUGCCGGUCCCAAGCCCGGAGCAAAGUGGAGGGGGCGG [A38C U37G]: the self-cleavage was determined as 0.99.

For the variant CCGCCUAACACUGCCAAUGCCGGUCCCAAGCCCGGACCAAAGUGGAGGGGGCGG [A38C U37C], the self-cleavage was found to be 1.

Turning to CCGCCUAACACUGCCAAUGCCGGUCCCAAGCCAGGAUGAAAGUGGAGGGGGCGG [A38G C33A], the self-cleavage was determined as 0.11.

Consider CCGCCUAACACUGCCAAUGCCGGUCCCAAGCCGGGAUGAAAGUGGAGGGGGCGG [A38G C33G], for which the self-cleavage is 0.07.

Consider CCGCCUAACACUGCCAAUGCCGGUCCCAAGCCUGGAUGAAAGUGGAGGGGGCGG [A38G C33U], for which the self-cleavage worked out at 0.78.

For the variant CCGCCUAACACUGCCAAUGCCGGCCCCAAGCCCGGAUCAAAGUGGAGGGGGCGG [A38C U24C], the self-cleavage came out at 0.26.

Turning to CCGCCUAACACUGCCAAUGCCGGACCCAAGCCCGGAUCAAAGUGGAGGGGGCGG [A38C U24A], the self-cleavage worked out at 0.16.

Consider CCGCCUAACACUGCCAAUGCCGGGCCCAAGCCCGGAUCAAAGUGGAGGGGGCGG [A38C U24G], for which the self-cleavage was found to be 0.04.

For CCGCCUAACACUGCCAAUGCCGGUCCCAAGCCCGGAUGACAGUGGAGGGGGCGG [A38G A40C], the self-cleavage stood at 0.07.

Turning to CCGCCUAACACUGCCAAUGCCGGUCCCAAGCCCGGAUGAGAGUGGAGGGGGCGG [A38G A40G], the self-cleavage came out at 0.6.

Regarding CCGCCUAACACUGCCAAUGCCGGUCCCAAGCCCGGAUGAUAGUGGAGGGGGCGG [A38G A40U], the self-cleavage turned out to be 0.32.

With CCGCCUAACACUGCCAAUGCCGGUCCCAAGCCCGGAUGAAAGUGGCGGGGGCGG [A38G A46C], the self-cleavage was 0.08.

On to CCGCCUAACACUGCCAAUGCCGGUCCCAAGCCCGGAUGAAAGUGGGGGGGGCGG [A38G A46G], for which the self-cleavage turned out to be 0.08.

CCGCCUAACACUGCCAAUGCCGGUCCCAAGCCCGGAUGAAAGUGGUGGGGGCGG [A38G A46U]: the self-cleavage turned out to be 0.07.

Turning to CCGCCUAACACUGCCAAUGCCGGUCCCAAGCCCGAAUGAAAGUGGAGGGGGCGG [A38G G35A], the self-cleavage was found to be 0.83.

In the case of CCGCCUAACACUGCCAAUGCCGGUCCCAAGCCCGCAUGAAAGUGGAGGGGGCGG [A38G G35C], the self-cleavage was determined as 0.26.

Consider CCGCCUAACACUGCCAAUGCGGGUCCCAAGCCCGGAUGAAAGUGGAGGGGGCGG [A38G C21G], for which the self-cleavage came out at 0.08.

On to CCGCCUAACACUGCCAAUGCUGGUCCCAAGCCCGGAUGAAAGUGGAGGGGGCGG [A38G C21U], for which the self-cleavage came out at 1.01.

For CCGCCUAACACUGCCAAUGCAGGUCCCAAGCCCGGAUGAAAGUGGAGGGGGCGG [A38G C21A], the self-cleavage is 0.78.

Take CCGCCUAACACCGCCAAUGCCGGUCCCAAGCCCGGAUCAAAGUGGAGGGGGCGG [A38C U12C]: the self-cleavage stood at 0.38.

With CCGCCUAACACGGCCAAUGCCGGUCCCAAGCCCGGAUCAAAGUGGAGGGGGCGG [A38C U12G], the self-cleavage came out at 0.29.

Regarding CCGCCUAACACAGCCAAUGCCGGUCCCAAGCCCGGAUCAAAGUGGAGGGGGCGG [A38C U12A], the self-cleavage came out at 0.92.

CCGCCUAGCACUGCCAAUGCCGGUCCCAAGCCCGGAUGAAAGUGGAGGGGGCGG [A38G A8G]: the self-cleavage was found to be 0.55.

For the variant CCGCCUAUCACUGCCAAUGCCGGUCCCAAGCCCGGAUGAAAGUGGAGGGGGCGG [A38G A8U], the self-cleavage is 0.27.

Turning to CCGCCUACCACUGCCAAUGCCGGUCCCAAGCCCGGAUGAAAGUGGAGGGGGCGG [A38G A8C], the self-cleavage amounted to 0.07.
